Here are results for 13 compounds from ChEMBL document CHEMBL5120861, “Short peptide pharmacophores developed from protein phosphatase-1 disrupting peptides (PDPs)” (Bioorg Med Chem, 2022).

The species named for assay [1] is Homo sapiens. Put plainly: Disruption of PP1 holoenzyme (unknown origin) interaction with protein inhibitor 2 assessed as increase in PP1 phosphatase activity by measuring increase in fluorescence using DiFMUP as substrate at 500 uM enzyme preincubated with I2 for ten mins followed by compound treatment for 20 mins followed by substrate addition by fluorescence based analysis.

Another assay has as its system HeLa. Briefly: Induction of calcium release in human HeLa cells and measured for 30 mins by fluorescent Ca2+-indicator dye Fluo-4 based fluorescence microscopy. It counts as functional, cell-based. A digest of the protocol: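 HeLa Kyoto cells in low-glucose DMEM, 10% FBS, seeded day before to ~80% confluency; loaded with 0.5 μM Fluo-4 in HEPES imaging buffer pH 7.4 (1.2 mM CaCl2) 30 min rt, washed; confocal imaging ex 488/em 516 nm, 2 min baseline, compound added, recorded 30 min; responder cells counted. Calcium-free variant: CaCl2 omitted, 250 μM EGTA.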

Assay [2] is described as follows: Disruption of PP1 holoenzyme (unknown origin) interaction with protein inhibitor 2 assessed as increase in PP1 phosphatase activity by measuring increase in fluorescence using DiFMUP as substrate enzyme preincubated with I2 for ten mins followed by compound treatment for 20 mins followed by substrate addition by fluorescence based analysis. On the set-up: species or system Homo sapiens.

Assay [3] is described as follows: Binding affinity to PP1 (unknown origin) assessed as dissociation constant at compound to protein molar ratio of 1:1 by isothermal titration calorimetry assay. On the set-up: species or system Homo sapiens. The method in brief: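 PP1 dialysed into 20 mM TrisCl pH 7.4, 200 mM NaCl, 1 mM TCEP; precipitate removed, protein concentrated to 19.16 μM (0.72 mg/ml) in cell. Peptide dissolved in final dialysis buffer (also the reference), 500 μM in syringe, 1.8 μl injections every 2 min at 25°C. Data corrected for dilution heat and fitted for Kd and stoichiometry.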
In general terms: In ITC the heat of successive injections is recorded.

The nature of assay [4]: Binding affinity to PP1 (unknown origin) assessed as binding to RVxF binding site of PP1 by competing with PDP incubated for 60 mins in presence of biotin-PDP2 by ALPHA assay. On the set-up: species or system Homo sapiens. The method in brief: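 His-tagged PP1 200 nM with biotin-PDP2 67 nM in 50 mM TrisCl pH 7.5, 150 mM NaCl, 0.05% Tween 20, 1 mM MnCl2, 0.1% BSA; serial dilutions starting from 10 mM, 60 min rt; then streptavidin-donor and anti-His-acceptor beads at 5 μg/ml final, 90 min rt in dark; excitation 680 nm, emission 570 nm. Non-specific control used 22 nM GST(His-Biotin) instead.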

Assay [5] is filed under the species Homo sapiens. Put plainly: Binding affinity to PP1 (unknown origin) assessed as change in entropy at compound to protein molar ratio of 1:1 by isothermal titration calorimetry assay. The method in brief:
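PP1 dialyzed into 20 mM TrisCl pH 7.4, 200 mM NaCl, 1 mM TCEP, precipitate removed, 19.16 μM (0.72 mg/ml) in the cell. Compound 500 μM in last dialysis buffer, injected 1.8 μl every 2 min at 25°C. Data corrected for dilution heat and fitted for stoichiometry, Kd, ΔH, ΔS.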

Molecules are shown by their SMILES. The source made the active and inactive calls. The calls are words filed in the database; no cut-off is given here. Where a SMILES comes first, the peptide text is derived from it. [ ]: non-standard residue; d: D form. NMeR = CN[C@@H](CCCNC(=N)N)C(=O)O; hArg = N=C(N)NCCCC[C@H](N)C(=O)O; β3hR = N=C(N)NCCC[C@H](N)CC(=O)O; Gly(cPr) = N[C@H](C(=O)O)C1CC1; Orn = NCCC[C@H](N)C(=O)O

On to `CC[C@H](C)[C@H](NC(=O)[C@@H](N)CCCNC(=N)N)C(=O)N[C@H](C(=O)N[C@@H](Cc1ccccc1)C(=O)O)[C@@H](C)O` (H-RITF-OH), for which the result in the assay filed under Homo sapiens [1] was Active.

Regarding `CC(C)C[C@H](NC(=O)[C@@H](N)CCCNC(=N)N)C(=O)N[C@H](C(=O)N[C@@H](Cc1ccccc1)C(=O)O)[C@@H](C)O` (H-RLTF-OH), the result in the assay filed under Homo sapiens [1] was Active.

Consider `CC(C)[C@H](NC(=O)[C@H](CCCNC(=N)N)NC(=O)[C@@H](N)CCCN)C(=O)N[C@@H](Cc1c[nH]cn1)C(=O)N[C@@H](Cc1ccccc1)C(N)=O` (H-[Orn]RVHF-NH2), for which the outcome in the assay on HeLa was Active. The EC50 in assay [2] was 4100 nM.

Take `CC(C)[C@H](NC(=O)[C@@H](N)CCCNC(=N)N)C(=O)N[C@@H](Cc1ccc(O)cc1)C(=O)N[C@@H](Cc1ccccc1)C(=O)O` (H-RVYF-OH): in the assay filed under Homo sapiens [1], the outcome was Active.

Consider `CC(C)[C@@H](NC(=O)[C@@H](Cc1cnc[nH]1)NC(=O)[C@H](N)Cc1ccccc1)C(=O)N[C@H](CCCNC(=N)N)C(=O)O`, for which the outcome in the assay filed under Homo sapiens [1] was Active.

For `CC(C)[C@H](NC(=O)[C@@H](N)CCCNC(=N)N)C(=O)NCC(=O)N[C@@H](Cc1ccccc1)C(=O)O` (H-RVGF-OH), the result in the assay filed under Homo sapiens [1] was Active.

With `CC(C)[C@H](NC(=O)[C@H](CCCNC(=N)N)N(C)C(=O)[C@@H](N)CCCCN)C(=O)N[C@@H](Cc1cnc[nH]1)C(=O)N[C@@H](Cc1ccccc1)C(N)=O` (H-K[NMeR]VHF-NH2), the result in the assay with HeLa was Active. In addition, the EC50 in assay [2] was determined as 4700 nM.

Consider `CC(C)[C@H](NC(=O)[C@H](CCCNC(=N)N)NC(=O)[C@@H](N)CCCCN)C(=O)N[C@@H](Cc1cnc[nH]1)C(=O)N[C@@H](Cc1ccccc1)C(N)=O`, for which the Kd in assay [3] was 2100 nM. Moreover, the IC50 in assay [4] stood at 124000 nM. Moreover, the EC50 in assay [2] was found to be 600 nM. Also, the deltaS in the assay listed under Homo sapiens [5] came to 3.94 cal/mol/deg.

`CC(C)[C@H](NC(=O)[C@H](CCCCNC(=N)N)NC(=O)[C@@H](N)CCCCN)C(=O)N[C@@H](Cc1cnc[nH]1)C(=O)N[C@@H](Cc1ccccc1)C(N)=O` (H-K[hArg]VHF-NH2): the Activity result in the assay on HeLa (DDE = dose-dependent effect) was “Dde”. Further, the EC50 in assay [2] was determined as 1700 nM.

With `CC(C)[C@H](NC(=O)[C@H](CCCNC(=N)N)NC(=O)C[C@@H](N)CCCNC(=N)N)C(=O)N[C@@H](Cc1cnc[nH]1)C(=O)N[C@@H](Cc1ccccc1)C(N)=O` (H-[β3hR]RVHF-NH2), the outcome with HeLa was Active. For the same compound, the EC50 in assay [2] was 3200 nM.

In the case of `N=C(N)NCCC[C@H](NC(=O)[C@@H](N)CCCCN)C(=O)N[C@H](C(=O)N[C@@H](Cc1c[nH]cn1)C(=O)N[C@@H](Cc1ccccc1)C(N)=O)C1CC1` (H-KR[Gly(cPr)]HF-NH2), in the assay with HeLa, the outcome was Active. For the same compound, the EC50 in assay [2] amounted to 2100 nM.

As to `CC(C)[C@H](NC(=O)[C@@H](NC(=O)[C@@H](N)CCCNC(=N)N)C(C)C)C(=O)N[C@@H](Cc1ccccc1)C(=O)O` (H-RVVF-OH), in the assay filed under Homo sapiens [1], the result was Active.

For the compound `CC(C)[C@H](NC(=O)[C@@H](N)CCCNC(=N)N)C(=O)N[C@@H](CCC(=O)O)C(=O)N[C@@H](Cc1ccccc1)C(=O)O` (H-RVEF-OH), in the assay filed under Homo sapiens [1], the outcome was Active.

In general, EC50 refers to the concentration that produces a half-maximal response. By Kd is commonly meant the free concentration of one partner at which half of the binding sites on the other are occupied at equilibrium, for simple one-to-one binding. What is called IC50 is the concentration that gives 50% inhibition.
